ChEMBL document CHEMBL1125406, “Structure-activity relationships for inhibition of papain by peptide Michael acceptors” (J Med Chem, 1992)
Each block holds one compound with its values, some of them ahead of it.

How the values were obtained:
[1] = Compound was evaluated for the ratio of apparent inactivation rate constant k2 to apparent binding constant Ki; settings: read-out: k2 / Ki
In short: (§1)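 Mercurial papain activated with L-cysteine for 45 min at 25 °C in 50 mM phosphate, 1 mM EDTA, pH 6.2. Papain (0.11 μM) was incubated at 25 °C and pH 6.2, in 20% CH3CN, with excess inhibitor. Aliquots taken about every 10 min were diluted 10-fold into buffer containing 2 mM Cbz-Gly-ONp. Residual activity was read at 340 nm, corrected for spontaneous hydrolysis, and analysed by Kitz–Wilson plot.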

Papain (Carica papaya) [2] = biological target: T1, Papain (Carica papaya) (UniProt P00784); test: Compound was evaluated for papain inactivation. [I] is the inhibitor concentration; 0.05-1.08; format: functional; in short: as §1
T1 sequence (whole entry): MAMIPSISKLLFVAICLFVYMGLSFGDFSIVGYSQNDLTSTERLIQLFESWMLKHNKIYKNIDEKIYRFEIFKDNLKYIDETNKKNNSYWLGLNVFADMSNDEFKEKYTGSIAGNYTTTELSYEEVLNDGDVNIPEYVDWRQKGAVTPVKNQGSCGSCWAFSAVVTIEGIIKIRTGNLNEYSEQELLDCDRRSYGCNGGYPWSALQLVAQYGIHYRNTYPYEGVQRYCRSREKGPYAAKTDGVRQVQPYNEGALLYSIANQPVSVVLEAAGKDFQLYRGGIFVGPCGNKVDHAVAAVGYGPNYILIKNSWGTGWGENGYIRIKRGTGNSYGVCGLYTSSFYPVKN

Papain (Carica papaya) [3] = biological target: T1, Papain (Carica papaya); test: Compound was evaluated for papain inactivation. [I] is the inhibitor concentration; 0.87-10; format: functional; in short: as §1
Papain (Carica papaya) [4] = biological target: T1, Papain (Carica papaya); test: Compound was evaluated for papain inactivation. [I] is the inhibitor concentration; 60-1000; format: functional; in short: as §1
Papain (Carica papaya) [5] = biological target: T1, Papain (Carica papaya); test: Compound was evaluated for papain inactivation. [I] is the inhibitor concentration; 2-30; format: functional; in short: as §1
Papain (Carica papaya) [6] = biological target: T1, Papain (Carica papaya); test: Compound was evaluated for papain inactivation. [I] is the inhibitor concentration; 1.42-10; format: functional; in short: as §1
Papain (Carica papaya) [7] = biological target: T1, Papain (Carica papaya); test: Compound was evaluated for papain inactivation. [I] is the inhibitor concentration; 30-450; format: functional; in short: as §1
Papain (Carica papaya) [8] = biological target: T1, Papain (Carica papaya); test: Compound was evaluated for papain inactivation. [I] is the inhibitor concentration; 6-35; format: functional; in short: as §1
Papain (Carica papaya) [9] = biological target: T1, Papain (Carica papaya); test: Compound was evaluated for papain inactivation. [I] is the inhibitor concentration; 0.07-0.58; format: functional; in short: as §1
Papain (Carica papaya) [10] = biological target: T1, Papain (Carica papaya); test: Compound was evaluated for papain inactivation. [I] is the inhibitor concentration; 80-160; format: functional; in short: as §1
Papain (Carica papaya) [11] = biological target: T1, Papain (Carica papaya); test: Compound was evaluated for papain inactivation. [I] is the inhibitor concentration; 1-8; format: functional; in short: as §1
Papain (Carica papaya) [12] = biological target: T1, Papain (Carica papaya); test: Compound was evaluated for papain inactivation. [I] is the inhibitor concentration; 60-500; format: functional; in short: as §1

- kinact/KI [1]: 2.46 M⁻¹ s⁻¹
- I (Papain (Carica papaya) [2]): 0.056 mM
Compound: COC(=O)/C=C/CNC(=O)[C@@H](CC(C)C)NC(C)=O

- kinact/KI [1]: 0.23 M⁻¹ s⁻¹
- I (Papain (Carica papaya) [3]): 0.87 mM
Compound: COC(=O)/C=C/CNC(=O)CCc1ccccc1

- kinact/KI [1]: 1.1 M⁻¹ s⁻¹
- I (Papain (Carica papaya) [4]): 60 µM
Compound: CC(=O)NC(Cc1ccccc1)C(=O)NC/C=C/C(N)=O (stereo unspecified)

- kinact/KI [1]: 18.7 M⁻¹ s⁻¹
- I (Papain (Carica papaya) [5]): 2 µM
Compound: CC(=O)NC(Cc1ccccc1)C(=O)NC/C=C/S(C)(=O)=O (stereo unspecified)

- kinact/KI [1]: 0.05 M⁻¹ s⁻¹
- I (Papain (Carica papaya) [6]): 1.42 mM
Compound: COC(=O)/C=C/CNC(=O)c1ccccc1

- kinact/KI [1]: 5 M⁻¹ s⁻¹
- I (Papain (Carica papaya) [7]): 30 µM
Compound: CC(=O)NC(Cc1ccccc1)C(=O)NC/C=C/C(=O)O (stereo unspecified)

- kinact/KI [1]: 26.1 M⁻¹ s⁻¹
- I (Papain (Carica papaya) [8]): 6 µM
Compound: COC(=O)/C=C/CNC(=O)C(Cc1ccccc1)NC(C)=O (stereo unspecified)

- kinact/KI [1]: 2.06 M⁻¹ s⁻¹
- I (Papain (Carica papaya) [9]): 0.07 mM
Compound: COC(=O)/C=C/CNC(=O)[C@@H](CCSC)NC(C)=O

- I (Papain (Carica papaya) [10]): 80 µM
Compound: CC(=O)NC(Cc1ccccc1)C(=O)NC/C=C/c1ccc([N+](=O)[O-])cc1 (stereo unspecified)

- kinact/KI [1]: 0.25 M⁻¹ s⁻¹
- I (Papain (Carica papaya) [11]): 1 mM
Compound: COC(=O)/C=C/CNC(=O)[C@H](Cc1ccccc1)NC(C)=O

- I (Papain (Carica papaya) [12]): 60 µM
- kinact/KI [1]: 1.7 M⁻¹ s⁻¹
Compound: CC(=O)NC(Cc1ccccc1)C(=O)NC/C=C/C#N (stereo unspecified)
